Published values pooled from the literature.
Lines come from different studies, so protocols differ.
Target: Wee1-like protein kinase (WEE1, Homo sapiens, UniProt P30291)

SMILES	assay	system	conditions	measurement	result
O=C(Nc1cnn(-c2csc(C(=O)NC3COC3)c2)c1)Nc1ccccc1Cl	enzyme activity, inhibitor		5 µM	remaining activity	124%
Nc1cnc(N2CCc3cc(S(=O)(=O)Nc4c(F)cc(Cl)cc4F)cc(N4CCCC4=O)c32)nc1	cell-free assay, competition with immobilised ligand		1 µM	remaining binding	72%
Cc1cc(NC(=O)c2cccc3cc(-c4cccc5[nH]nc(N)c45)ccc23)ccc1F	enzyme activity, inhibitor		0.1 µM	activity vs control	97%
COc1cc2ncnc(Nc3ccc(F)c(Cl)c3)c2cc1OCCCN1CCOCC1	cell-free assay		0.5 µM	remaining signal	93.8%
CC(C)(O)[C@H]1CC[C@H](Nc2ccc3ncc(-c4cccc(C(F)(F)F)c4)n3n2)CC1	enzyme activity, inhibitor		1 µM	remaining activity	87.3%
CNc1cc(Oc2cc(C(=O)Nc3cc(N4CCN(C)CC4)cc(C(F)(F)F)c3)ccc2C)ncn1	target engagement in cells, inhibitor, chemoproteomics	Huh-7	1 µM	inhibition	-10.9%
O=C1Nc2ccc(Cl)cc2C1=Cc1cc(Cl)c(O)c(Cl)c1	cell-free assay		0.5 µM	remaining signal	79.1%
CC(=O)N1CCC(c2ccc(C(=O)NC3=NCCN3)cc2C(F)(F)F)CC1	cell-free assay, competition with immobilised ligand		1 µM	remaining binding	100%
Nc1nc(Nc2ccc(S(N)(=O)=O)cc2)nn1C(=O)c1c(F)cccc1F	cell-free assay		0.5 µM	remaining signal	83.6%
CC(C)(C)c1nc2c(s1)c1nc(N)ncc1c1ccc(NS(=O)(=O)c3c(F)cccc3F)c(F)c12	enzyme activity, inhibitor, radiometric		1 µM	remaining activity	87%
O=C1NC(=O)c2cc(Nc3ccc(F)cc3)c(Nc3ccc(F)cc3)cc21	cell-free assay		0.5 µM	remaining signal	99.6%
Cc1c(C(=O)O)cc(-c2ccc(C3CCNCC3)cc2)c2ccc(-c3ccc(C(F)(F)F)cc3)cc12	binding, competition with immobilised ligand		1 µM	remaining binding	80%
COc1cc(Cl)c(C(=O)N[C@@H](CN[C@H]2CC[C@@H](N)CC2)Cc2ccc(C#N)cc2)cc1-c1ccc(CN[C@H](C)c2ccc(C)cc2)o1	enzyme activity, inhibitor		1 µM	remaining activity	102%
CN1CC(Oc2cnc(C#N)cc2-c2ccn3nc(NC(=O)C4CC4)cc3c2)C1	enzyme activity, inhibitor		1 µM	inhibition	2%
O=C(O)[C@H]1[C@H](Cn2nnc3ccccc3c2=O)CC[C@@H]1C(=O)c1ccc(OCCC2CCOCC2)cc1	cell-free assay, competition with immobilised ligand		1 µM	remaining binding	100%
Cc1ccc(NC(=O)c2ccc(C)c(C(F)(F)F)c2)cc1C#Cc1nn(C2CCC(O)CC2)c2ncnc(N)c12 (stereo not shown)	cell-free assay		10 µM	remaining signal	95%
